Laboratory results taken from ChEMBL document CHEMBL4138101, “Rhodium-catalyzed C-H bond activation for the synthesis of quinonoid compounds: Significant Anti-Trypanosoma cruzi activities and electrochemical studies of functionalized quinones” (Eur J Med Chem, 2017).

Test system: Trypanosoma cruzi
Assay: Antitrypanosomal activity against bloodstream forms of Trypanosoma cruzi Y isolated from parasite infected Albino Swiss mouse assessed as induction of parasite lysis incubated for 24 hrs by Neubauer chamber based cell counting method
Type: functional, organism-based
Conditions: not given
Summary of the method: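 Bloodstream trypomastigotes were taken from infected mice at peak parasitemia by differential centrifugation and resuspended at 10x10^6 cells/mL in DMES medium. They were mixed 1:1 with compound at twice the final concentration, with DMSO final ≤0.1%, and incubated at 37°C for 24 h. Benznidazole was the control. Counts were made in a Neubauer chamber, giving IC50/24 h as the concentration causing 50% parasite lysis.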

Compound | IC50
COc1cccc2c1C(=O)C=CC2=O | 1.02 µM
CC(=O)Oc1cccc2c1C(=O)C=CC2=O | 0.16 µM
CC(C)(C)C1=CC(=O)C(Br)=CC1=O | 14.1 µM
COC1=C(I)C(=O)C(I)=C(OC)C1=O | 1.94 µM
O=C1C=CC(=O)C([Se]c2ccccc2)=C1 | 16 µM
Nc1c(I)ccc2c1C(=O)C=CC2=O | 0.56 µM
COc1ccc2c(c1I)C(=O)C=CC2=O | 1.17 µM
O=C1C=C(I)C(=O)c2ccccc21 | 1.79 µM
CC1=CC(=O)c2c(ccc(I)c2O)C1=O | 0.99 µM
O=C1C=CC(=O)c2c(O)c(I)cc(I)c21 | 24.8 µM
O=C1C=CC(=O)c2c(C#Cc3ccccc3)cccc21 | 2.2 µM
O=C1C=C(Br)C(=O)C(Cl)=C1Cl | 15.4 µM
Cc1cc(I)c2c(c1)C(=O)C=CC2=O | 0.49 µM
O=C1C=CC(=O)c2c(I)ccc(I)c21 | 0.22 µM
CCOC(=O)/C=C/c1cccc2c1C(=O)C=CC2=O | 6.03 µM
O=C1C(Cl)=C(Cl)C(=O)c2c(I)cccc21 | 7.26 µM
CC(C)(C)C1=CC(=O)C(I)=CC1=O | 12.8 µM
CC(=O)Oc1cccc2c1C(=O)C(Br)=CC2=O | 0.85 µM
COC1=C(I)C(=O)C=CC1=O | 23.9 µM
COc1cc2c(c(I)c1OC)C(=O)C=CC2=O | 1.62 µM

Compound | IC50
COC(=O)c1ccc(I)c2c1C(=O)C=CC2=O | 1.61 µM
COc1c(I)ccc2c1C(=O)C=C(C)C2=O | 4.06 µM
O=C1C(Br)=CC(=O)c2c(I)cccc21 | 1.38 µM
COc1c(I)ccc2c1C(=O)C=CC2=O | 1.35 µM
O=C1C=CC(=O)c2c1ccc(I)c2O | 42 µM
CC1=C(C)C(=O)C(I)=CC1=O | 10.1 µM
O=C1C=CC(=O)C(Br)=C1 | 21.5 µM
O=C1C=C(I)C(=O)C(Cl)=C1Cl | 27 µM
O=C1C=C([Se]c2ccccc2)C(=O)c2ccccc21 | 1.13 µM
O=C1C=CC(=O)c2c(/C=C/c3ccccc3)cccc21 | 0.19 µM
O=C1C=CC(=O)c2c(I)cccc21 | 0.59 µM
O=C1C=C([Se]c2ccccc2)C(=O)C=C1[Se]c1ccccc1 | 83.4 µM
O=C1C(Br)=C(Br)C(=O)c2c(I)cccc21 | 2.25 µM
O=C1C=CC(=O)C(I)=C1 | 60.6 µM
O=C1C=CC(=O)c2c1cccc2-c1ccccc1 | 1.24 µM
COc1ccc(I)c2c1C(=O)C=CC2=O | 3.54 µM
O=C1C=C(Br)C(=O)c2ccccc21 [2-Bromo-1,4-naphthoquinone] | 1.37 µM
O=C(Cn1ccnc1[N+](=O)[O-])NCc1ccccc1 [BENZNIDAZOLE] | 9.68 µM
O=C1C=CC(=O)c2c(O)cccc21 [JUGLONE] | 6.51 µM
CC1=CC(=O)c2c(O)cccc2C1=O [PLUMBAGIN] | 1.38 µM

Test system: not listed separately
Assay: Cytotoxicity against Swiss albino mouse peritoneal macrophages after 24 hrs by PrestoBlue dye based assay
Type: cell-based, Peritoneal macrophage
Conditions: read-out: LC50

Compound | CC50 at 24 h
CC(C)(C)C1=CC(=O)C(Br)=CC1=O | 42.3 µM
COC1=C(I)C(=O)C(I)=C(OC)C1=O | 27.7 µM
O=C1C=CC(=O)C([Se]c2ccccc2)=C1 | 13.8 µM
Nc1c(I)ccc2c1C(=O)C=CC2=O | 13.1 µM
COc1ccc2c(c1I)C(=O)C=CC2=O | 14.2 µM
O=C1C=C(I)C(=O)c2ccccc21 | 14.7 µM
CC1=CC(=O)c2c(ccc(I)c2O)C1=O | 15.7 µM
O=C1C=CC(=O)c2c(O)c(I)cc(I)c21 | > 100 µM
O=C1C=CC(=O)c2c(C#Cc3ccccc3)cccc21 | 12.5 µM
O=C1C=C(Br)C(=O)C(Cl)=C1Cl | > 100 µM
Cc1cc(I)c2c(c1)C(=O)C=CC2=O | 12.1 µM
O=C1C=CC(=O)c2c(I)ccc(I)c21 | 12.9 µM
CCOC(=O)/C=C/c1cccc2c1C(=O)C=CC2=O | 12.7 µM
O=C1C(Cl)=C(Cl)C(=O)c2c(I)cccc21 | 27.8 µM
CC(C)(C)C1=CC(=O)C(I)=CC1=O | 35.9 µM
COC1=C(I)C(=O)C=CC1=O | 32.6 µM
COc1cc2c(c(I)c1OC)C(=O)C=CC2=O | 12.2 µM

Compound | CC50 at 24 h
COC(=O)c1ccc(I)c2c1C(=O)C=CC2=O | 13.9 µM
COc1c(I)ccc2c1C(=O)C=C(C)C2=O | 24.7 µM
O=C1C(Br)=CC(=O)c2c(I)cccc21 | 12.2 µM
COc1c(I)ccc2c1C(=O)C=CC2=O | 13.3 µM
O=C1C=CC(=O)c2c1ccc(I)c2O | > 100 µM
CC1=C(C)C(=O)C(I)=CC1=O | 15.4 µM
O=C1C=CC(=O)C(Br)=C1 | 34.4 µM
O=C1C=C(I)C(=O)C(Cl)=C1Cl | > 100 µM
O=C1C=C([Se]c2ccccc2)C(=O)c2ccccc21 | 12.7 µM
O=C1C=CC(=O)c2c(/C=C/c3ccccc3)cccc21 | 11.9 µM
O=C1C=CC(=O)c2c(I)cccc21 | 11.5 µM
O=C1C=C([Se]c2ccccc2)C(=O)C=C1[Se]c1ccccc1 | > 100 µM
O=C1C(Br)=C(Br)C(=O)c2c(I)cccc21 | 11.8 µM
O=C1C=CC(=O)C(I)=C1 | 86 µM
O=C1C=CC(=O)c2c1cccc2-c1ccccc1 | 12.7 µM
COc1ccc(I)c2c1C(=O)C=CC2=O | 13.6 µM
O=C(Cn1ccnc1[N+](=O)[O-])NCc1ccccc1 [BENZNIDAZOLE] | > 4000 µM

Test system: not listed separately
Assay: Selectivity index, ratio of LC50 for cytotoxicity against Swiss albino mouse peritoneal macrophages to IC50 for Antitrypanosomal activity against bloodstream forms of Trypanosoma cruzi Y isolated from parasite infected Albino Swiss mouse
Type: toxicity
Conditions: read-out: Ratio LC50/IC50

Compound | selectivity ratio
CC(C)(C)C1=CC(=O)C(Br)=CC1=O | 3
O=C1C=CC(=O)C([Se]c2ccccc2)=C1 | 0.86
Nc1c(I)ccc2c1C(=O)C=CC2=O | 23.4
COc1ccc2c(c1I)C(=O)C=CC2=O | 12.1
O=C1C=C(I)C(=O)c2ccccc21 | 8.2
CC1=CC(=O)c2c(ccc(I)c2O)C1=O | 15.8
O=C1C=CC(=O)c2c(O)c(I)cc(I)c21 | > 5.1
O=C1C=CC(=O)c2c(C#Cc3ccccc3)cccc21 | 5.7
O=C1C=C(Br)C(=O)C(Cl)=C1Cl | > 6.5
Cc1cc(I)c2c(c1)C(=O)C=CC2=O | 24.7
CCOC(=O)/C=C/c1cccc2c1C(=O)C=CC2=O | 2.1
O=C1C(Cl)=C(Cl)C(=O)c2c(I)cccc21 | 3.8
CC(C)(C)C1=CC(=O)C(I)=CC1=O | 2.8
COC1=C(I)C(=O)C=CC1=O | 1.4
COc1cc2c(c(I)c1OC)C(=O)C=CC2=O | 7.5
COC(=O)c1ccc(I)c2c1C(=O)C=CC2=O | 8.7

Compound | selectivity ratio
COc1c(I)ccc2c1C(=O)C=C(C)C2=O | 6.1
O=C1C(Br)=CC(=O)c2c(I)cccc21 | 8.8
COc1c(I)ccc2c1C(=O)C=CC2=O | 9.8
O=C1C=CC(=O)c2c1ccc(I)c2O | > 4.6
CC1=C(C)C(=O)C(I)=CC1=O | 1.5
O=C1C=CC(=O)C(Br)=C1 | 1.6
O=C1C=C(I)C(=O)C(Cl)=C1Cl | > 4.7
O=C1C=C([Se]c2ccccc2)C(=O)c2ccccc21 | 11.2
O=C1C=CC(=O)c2c(/C=C/c3ccccc3)cccc21 | 62.5
O=C1C=CC(=O)c2c(I)cccc21 | 19.5
O=C1C=C([Se]c2ccccc2)C(=O)C=C1[Se]c1ccccc1 | > 1.2
O=C1C(Br)=C(Br)C(=O)c2c(I)cccc21 | 5.3
O=C1C=CC(=O)c2c1cccc2-c1ccccc1 | 10.2
COc1ccc(I)c2c1C(=O)C=CC2=O | 3.8
O=C(Cn1ccnc1[N+](=O)[O-])NCc1ccccc1 [BENZNIDAZOLE] | > 413

Test system: Trypanosoma cruzi
Assay: Potency index, ratio of juglone IC50 to compound IC50 for antitrypanosomal activity against bloodstream forms of Trypanosoma cruzi Y isolated from parasite infected Albino Swiss mouse
Type: functional
Conditions: not given

Compound | Ratio
O=C1C(Br)=CC(=O)c2c(I)cccc21 | 4.7
O=C1C=CC(=O)c2c1cccc2-c1ccccc1 | 5.2
